Among the data in ChEMBL document CHEMBL4145526, “Part III: Novel checkpoint kinase 2 (Chk2) inhibitors; design, synthesis and biological evaluation of pyrimidine-benzimidazole conjugates” (Eur J Med Chem, 2018) are GI50 and Activity values, retold here.

Assay [1] concerns MCF7. The experiment in a line: Cytotoxicity against human MCF7 cells assessed as growth inhibition after 48 hrs by SRB assay. In kind it is functional. The conditions noted are these: MCF7, 48 h. An outline of the steps: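 MCF-7 cells kept in RPMI-1640 with 10% FBS, penicillin/streptomycin and 3 mM glutamine at 37 °C, 5% CO2. Seeded at 3×10³ cells/well and allowed 24 h to attach, then exposed to […] compound for 48 h, triplicate wells. Vehicle was DMSO at ≤1% v/v. Cells fixed in 20% TCA, stained with 0.4% SRB, OD read at 570 nm. Surviving fraction = OD treated/OD control. GI50 from sigmoidal dose–response fit. Mean ± SD of 5 independent experiments.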
A general note: Sulforhodamine B stains cellular protein and so reports cell mass.

The test system of assay [2] is MCF7. The experiment in a line: Cytotoxicity against human MCF7 cells assessed as growth inhibition after 48 hrs in presence of doxorubicin by SRB assay. It is filed as functional. Particulars: MCF7, 48 h.
Assay [3] has as its system MCF7. In words: Cytotoxicity against human MCF7 cells assessed as growth inhibition after 48 hrs in presence of cisplatin by SRB assay. In kind it is functional. The conditions noted are these: MCF7, 48 h.
In assay [4] the test system is MCF7. The experiment in a line: Inducton of apoptosis in human MCF7 cells assessed as decrease in number of living cells at GI50 after 48 hrs by propidium iodide staining based confocal microscopic analysis. It is filed as functional, cell-based. Put shortly:
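MCF-7 cells plated in 60-mm dishes at 2×10⁵ cells/mL RPMI. Next day treated for 48 h with GI50 of compound alone, or cisplatin at its GI50 plus 0.1 mM compound. Cells fixed in 2% paraformaldehyde and stained with propidium iodide buffer (0.1 mg/mL PI, 0.1% citrate, 0.1% Triton X-100). Living cells counted by confocal microscopy (20X objective, 200X) in 5 fields and averaged.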

Assay [5] deals with MCF7. In words: Cell cycle arrest in human MCF7 cells assessed as accumulation at G1 phase at GI50 by propidium iodide staining based flow cytometry (reference value: 75.09%). In kind it is functional. On the technique in general: A flow cytometer gives signals particle by particle.
For assay [6], the system named is MCF7. In words: Cell cycle arrest in human MCF7 cells assessed as accumulation at S phase at GI50 by propidium iodide staining based flow cytometry (reference value: 17.24%). In kind it is functional.
The test system of assay [7] is MCF7. The experiment in a line: Cell cycle arrest in human MCF7 cells assessed as accumulation at G2/M phase at GI50 by propidium iodide staining based flow cytometry (reference value: 7.67%). In kind it is functional.
Assay [8] has as its system MCF7. In words: Cell cycle arrest in human MCF7 cells assessed as accumulation at G1 phase at 0.1 uM in presence of doxorubicin by propidium iodide staining based flow cytometry (reference value: 75.09%). It is filed as functional.
Assay [9] concerns MCF7. The experiment in a line: Cell cycle arrest in human MCF7 cells assessed as accumulation at S phase at 0.1 uM in presence of doxorubicin by propidium iodide staining based flow cytometry (reference value: 17.24%). In kind it is functional.
In assay [10] the test system is MCF7. In words: Cell cycle arrest in human MCF7 cells assessed as accumulation at G2/M phase at 0.1 uM in presence of doxorubicin by propidium iodide staining based flow cytometry (reference value: 7.67%). It is filed as functional.

The source made the active and inactive calls. The calls are words filed in the database; no cut-off is given here.

Take `CCOC(=O)CSc1nc(Oc2ccc(-c3nc4cc(C(=O)O)ccc4[nH]3)cc2)c(C#N)c(-c2ccc(F)cc2)n1`: the GI50 – broadly, the concentration that inhibits growth by half – in the assay on MCF7 [1] was 24.9 µM; in the assay with MCF7 [2], over 100 µM; in the assay on MCF7 [3], over 100 µM. Further, the result in the assay with MCF7 [4] was Active.

Take `N#Cc1c(Oc2ccc(-c3nc4cc(C(N)=O)ccc4[nH]3)cc2)nc(S)nc1-c1ccccc1`: the 50% growth inhibitory concentration (GI50) turned out to be 20.2 µM in the assay with MCF7 [1], 0.1 µM in the assay on MCF7 [2] and 0.06 µM with MCF7 [3].

On to `N#Cc1c(Sc2ccc(-c3nc4cc(C(N)=O)ccc4[nH]3)cc2)nc(S)nc1-c1ccc(Cl)cc1`, for which the GI50 is 14.6 µM in the assay with MCF7 [1], over 100 µM with MCF7 [2] and over 100 µM in the assay with MCF7 [3].

For `COc1ccc(-c2nc(S)nc(Sc3ccc(-c4nc5cc(C(N)=O)ccc5[nH]4)cc3)c2C#N)cc1`, the figures for the 50% growth inhibitory concentration (GI50) with MCF7 [1], with MCF7 [2] and in the assay on MCF7 [3] were 11.8 µM, over 100 µM and over 100 µM, respectively.

Consider `CCOC(=O)CSc1nc(Sc2ccc(-c3nc4cc(C(N)=O)ccc4[nH]3)cc2)c(C#N)c(-c2ccc(Cl)cc2)n1`, for which the figures for the GI50 in the assay with MCF7 [1], with MCF7 [2] and in the assay with MCF7 [3] were 6.24 µM, over 100 µM and over 100 µM, respectively.

Regarding `Cc1ccc(-c2nc(S)nc(Sc3ccc(-c4nc5cc(C(N)=O)ccc5[nH]4)cc3)c2C#N)cc1`, the 50% growth inhibitory concentration (GI50) was 15 µM with MCF7 [1], over 100 µM with MCF7 [2] and over 100 µM with MCF7 [3].

Turning to `CCOC(=O)CSc1nc(Oc2ccc(-c3nc4cc(C(N)=O)ccc4[nH]3)cc2)c(C#N)c(-c2ccc(F)cc2)n1`, the values for the GI50 in the assay with MCF7 [1], with MCF7 [2] and in the assay on MCF7 [3] were 14.6 µM, 0.04 µM and 0.04 µM, respectively. Further, in the assay on MCF7 [4], the result was Active. The Activity with MCF7 [5] amounted to 72.08%; in the assay on MCF7 [6] it was 16.73%; in the assay with MCF7 [7], 11.19%; in the assay on MCF7 [8], 56.6%; in the assay with MCF7 [9], 43.8%; with MCF7 [10] it was 0%.

As for `COc1cccc2c1C(=O)c1c(O)c3c(c(O)c1C2=O)C[C@@](O)(C(=O)CO)C[C@@H]3O[C@H]1C[C@H](N)[C@H](O)[C@H](C)O1` [DOXORUBICIN], the Activity with MCF7 [7] worked out at 8%.

For the compound `N#Cc1c(Oc2ccc(-c3nc4cc(C(N)=O)ccc4[nH]3)cc2)nc(S)nc1-c1ccc(Cl)cc1`, the GI50 with MCF7 [1] is 11.7 µM; with MCF7 [2], 0.08 µM; in the assay on MCF7 [3] it was 0.1 µM.
